Data on 34 molecules can be found in ChEMBL document CHEMBL1155435, “Design, synthesis and evaluation of constrained tetrahydroimidazopyrimidine derivatives as antagonists of corticotropin-releasing factor type 1 receptor (CRF1R)” (Bioorg Med Chem Lett, 2010).

The target in data set [1] is T1, Corticotropin-releasing factor receptor 1 (Homo sapiens, UniProt P34998).
T1 sequence (P34998 whole entry): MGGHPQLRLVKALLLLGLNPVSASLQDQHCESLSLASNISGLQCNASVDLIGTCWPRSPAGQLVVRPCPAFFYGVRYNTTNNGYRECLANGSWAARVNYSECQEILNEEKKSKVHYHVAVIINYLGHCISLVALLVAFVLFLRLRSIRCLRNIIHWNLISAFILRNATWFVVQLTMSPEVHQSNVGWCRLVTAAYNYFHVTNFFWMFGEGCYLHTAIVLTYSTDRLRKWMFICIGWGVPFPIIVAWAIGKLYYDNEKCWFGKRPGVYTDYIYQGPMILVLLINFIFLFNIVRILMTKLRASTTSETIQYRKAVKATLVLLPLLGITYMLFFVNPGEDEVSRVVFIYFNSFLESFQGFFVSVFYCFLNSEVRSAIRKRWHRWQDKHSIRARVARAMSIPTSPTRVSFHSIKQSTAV
In words: Displacement of [125I]Tyr-o-CRF from human CRFR1 expressed in human IMR32 cells. Format: cell-based, IMR-32. Put shortly:
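Radioligand displacement of [125I]-Tyr-o-CRF from human CRF1 receptor expressed endogenously on intact IMR-32 human neuroblastoma cells. The protocol follows an earlier report.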
On the technique in general: Loss of bound radioactivity is the signal in a displacement assay; it reports binding, not function.

For the next data set, the system named is Mus musculus. In words: Anxiolytic activity in ip dosed mouse assessed as decrease reduction of stretched attenuated postures by canopy test. The class given is functional. A digest of the protocol:
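Mouse canopy test for anxiety-like behaviour. Compound was given ip in cremophor/DMSO/water (1:1:8) at several doses. The read-out was the total count of stretched attend postures. The protocol follows an earlier report.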

A short description of data set [2]: Drug level in mouse brain at 32 mg/kg, ip after 30 mins. The class given is ADME, organism-based. The conditions noted are these: read-out: Drug uptake. Also on record: dose 32 mg/kg, route intraperitoneal. A digest of the protocol: (§1)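 Mice were dosed ip at 32 mg/kg in cremophor/DMSO/water (1:1:8). Brain and plasma were sampled at 30 min and 1 h after dosing. Brain level is given as ng compound per g brain, alongside the brain/plasma concentration ratio.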

Data set [3] is described as follows: Ratio of drug level in mouse brain to plasma at 32 mg/kg, ip after 30 mins. Format: ADME, organism-based. On the set-up: dose 32 mg/kg, route intraperitoneal. Put shortly:
as §1

Data set [4] is described as follows: Drug level in mouse brain at 32 mg/kg, ip after 1 hr. Format: ADME, organism-based. The conditions noted are these: read-out: Drug uptake. Also on record: dose 32 mg/kg, route intraperitoneal. Put shortly: as §1
Data set [5] in a line: Ratio of drug level in mouse brain to plasma at 32 mg/kg, ip after 1 hr. Format: ADME, organism-based. On the set-up: dose 32 mg/kg, route intraperitoneal. A digest of the protocol: as §1

Active and inactive are the calls of the source. The calls are words filed in the database; no cut-off is given here.

A word on the Ki: it is a dissociation constant, usually derived from enzyme kinetics or from competition with a known ligand. Low values mean a stronger hold on the target, high ones a looser hold on the target. In turn, `CCCN(CC1CCC1)C(=O)c1c(C)nc2n1CCCN2c1c(C)cc(C)cc1C` gave a Ki in data set [1] of 3300 nM.

`C=CCN(CC=C)C(=O)c1c(C)nc2n1CCC(=O)N2c1c(C)cc(C)cc1C` returned a Ki in data set [1] greater than 5000 nM.

With `Cc1cc(C)c(N2CCCn3c2nc(C(F)(F)F)c3CN2CC=CCC2)c(C)c1`, the affinity in data set [1], expressed as Ki, was 364 nM.

With `Cc1cc(C)c(N2CCCn3c2nc(C(F)(F)F)c3CN(CC2CCC2)CC(F)(F)F)c(C)c1`, in data set [1], the Ki was 27 nM.

Consider `CCCN(CCC)C(=O)c1c(CC)nc2n1CCC(=O)N2c1c(C)cc(C)cc1C`, for which, in data set [1], the Ki is greater than 5000 nM.

For `Cc1cc(C)c(N2CCCn3c2nc(C(F)(F)F)c3CN2CCOCC2)c(C)c1`, the Ki in data set [1] was determined as 1510 nM.

Regarding `CCCN(CCc1ccccc1)Cc1c(C(F)(F)F)nc2n1CCCN2c1c(C)cc(C)cc1C`, the affinity in data set [1] corresponds to a Ki of 67 nM.

The molecule `CCCN(CCC(F)(F)F)Cc1c(C(F)(F)F)nc2n1CCCN2c1c(C)cc(C)cc1C` yielded a Ki in data set [1] of 63 nM.

In data set [1], `C=CCN(CC=C)C(=O)c1c(CC)nc2n1CCC(=O)N2c1c(C)cc(C)cc1C` yielded a Ki greater than 5000 nM.

`C=CCN(CCC)Cc1c(C(F)(F)F)nc2n1CCCN2c1c(C)cc(C)cc1C`: the affinity in data set [1], expressed as Ki, was 48 nM.

For the molecule `Cc1cc(C)c(N2C(=O)CCn3c2nc(C)c3C(=O)N2CCOCC2)c(C)c1`, the Ki in data set [1] is greater than 5000 nM.

In data set [1], `Cc1cc(C)c(N2CCCn3c2nc(C(F)(F)F)c3CN2CCCN(C)CC2)c(C)c1` displayed a Ki greater than 5000 nM.

For the molecule `CCCN(CC1CC1)C(=O)c1c(C)nc2n1CCCN2c1c(C)cc(C)cc1C`, in data set [1], the Ki is greater than 5000 nM.

`C=CCN(CCC)C(=O)c1c(C)nc2n1CCCN2c1c(C)cc(C)cc1C` yielded a Ki in data set [1] greater than 5000 nM.

On to `Cc1cc(C)c(N2CCCn3c2nc(C(F)(F)F)c3CN(CCc2ccccc2)CC(F)(F)F)c(C)c1`, for which the Ki in data set [1] amounted to 38 nM.

Take `Cc1cc(C)c(N2CCCn3c2nc(C(F)(F)F)c3CN2CCCCC2)c(C)c1`: in data set [1], the inhibition constant Ki came to 245 nM.

For the molecule `CCCCN(CC)C(=O)c1c(CC)nc2n1CCC(=O)N2c1c(C)cc(C)cc1C`, the Ki in data set [1] was greater than 5000 nM.

Turning to `CCCN(Cc1ccccc1)C(=O)c1c(C)nc2n1CCCN2c1c(C)cc(C)cc1C`, the Ki in data set [1] is greater than 5000 nM.

For `CCCN(CC1CC1)C(=O)c1c(CC)nc2n1CCC(=O)N2c1c(C)cc(C)cc1C`, the inhibition constant (Ki) in data set [1] was greater than 5000 nM.

`Cc1cc(C)c(N2CCCn3c2nc(C(F)(F)F)c3CN2CCSCC2)c(C)c1` yielded a Ki in data set [1] of 441 nM.

In data set [1], `C=CCN(CC=C)C(=O)c1c(C(F)(F)F)nc2n1CCCN2c1c(C)cc(C)cc1C` showed an inhibition constant (Ki) of 19 nM.

In data set [1], `CCCN(CC1CC1)C(=O)c1c(C)nc2n1CCC(=O)N2c1c(C)cc(C)cc1C` yielded a Ki greater than 5000 nM.

With `CCCN(CC1CC1)C(=O)c1c(CC)nc2n1CCCN2c1c(C)cc(C)cc1C`, affinity in data set [1] was put at a Ki of 2300 nM.

As a reminder, the Kp is tissue or fluid exposure divided by exposure in the circulation. Turning to `CCCN(Cc1c(C(F)(F)F)nc2n1CCCN2c1c(C)cc(C)cc1C)CC1CC1`, in data set [1], the Ki turned out to be 32 nM. For the same molecule, in the data set with Mus musculus, the result was Active. Besides, in data set [2], the concentration at 0.5 h came out at 352 ng/g. Also, the concentration ratio (Kp) at 0.5 h in data set [3] was found to be 1.2. In data set [4], the concentration at 1 h was determined as 217 ng/g. Moreover, the Kp at 1 h in data set [5] came to 1.

Regarding `Cc1cc(C)c(N2CCCn3c2nc(C(F)(F)F)c3CN(CC2CC2)CC(F)(F)F)c(C)c1`, the Ki in data set [1] was found to be 8 nM.

In the case of `Cc1cc(C)c(N2CCCn3c2nc(C)c3C(=O)N(CC2CC2)CC2CC2)c(C)c1`, in data set [1], affinity was put at a Ki of 3400 nM.

In turn, `CCCN(CC1CC1)C(=O)c1c(C(F)(F)F)nc2n1CCCN2c1c(C)cc(C)cc1C` returned a Ki in data set [1] of 1200 nM.

On to `CCCN(CCC)C(=O)c1c(C)nc2n1CCC(=O)N2c1c(C)cc(C)cc1C`, for which the Ki in data set [1] is greater than 5000 nM.

Consider `CCCN(CCc1ccccc1)C(=O)c1c(C)nc2n1CCCN2c1c(C)cc(C)cc1C`, for which the Ki in data set [1] is 1700 nM.

Molecule `CCCN(Cc1c(C(F)(F)F)nc2n1CCCN2c1c(C)cc(C)cc1C)CC1CCC1` showed a Ki in data set [1] of 21 nM.

In data set [1], `Cc1cc(C)c(N2CCCn3c2nc(C(F)(F)F)c3CN(CC2CC2)CC(F)(F)C(F)(F)F)c(C)c1` had a Ki of 14 nM.

`Cc1cc(C)c(N2C(=O)CCn3c2nc(C)c3C(=O)N2CCN(c3ccccc3F)CC2)c(C)c1` gave a Ki in data set [1] greater than 5000 nM.

The molecule `CCN(Cc1c(C(F)(F)F)nc2n1CCCN2c1c(C)cc(C)cc1C)CC1CC1` registered a Ki in data set [1] of 31 nM.

For the molecule `CCc1nc2n(c1C(=O)N(CC)Cc1ccccc1)CCC(=O)N2c1c(C)cc(C)cc1C`, the Ki in data set [1] was greater than 5000 nM.
